In ChEMBL document CHEMBL3085690, “Naturally occurring antimicrobial peptide OH-CATH30 selectively regulates the innate immune response to protect against sepsis” (J Med Chem, 2013):
Activity calls are given as the source filed them. No cut-off for these calls is given here. Peptide text beside a SMILES is read from it.

Columns and labels:
BMDM [1] = assay: Induction of CXCL3 mRNA up-regulation in mouse BMDM at 20 ug/ml after 3 hrs by qRT-PCR analysis; assay type: functional
How it was run: (§1)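 Murine BMDMs stimulated with peptide, then target mRNA quantified by qRT-PCR. Expression normalized to GAPDH, with untreated cells set to 1.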

[2] = Half life in Kunming mouse at 10 mg/kg, ip; assay type: ADME, organism-based; set-up: dose 10 mg/kg, route intraperitoneal; details: in vivo
Mus musculus [3] = assay: Stimulation of innate immune response in Kunming mouse infected with Staphylococcus aureus ATCC 25923 assessed as reduction of bacterial burden in peritoneal lavage by measuring survival rate at 10 mg/kg, ip administered 5 hrs before bacterial infection measured up to 7 days; assay type: functional, organism-based; set-up: dose 10 mg/kg
How it was run: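 Peptide at 10 mg/kg ip was given 5 h before ip challenge with E. coli 25922 (2.5 × 10^8 CFU), P. aeruginosa 27853 (8 × 10^7 CFU) or S. aureus 25923 (2 × 10^8 CFU) per mouse. Viable bacteria were counted in peritoneal lavage collected in 2 mL of cold saline (n = 7, 6 and 8 respectively; unpaired t test). Survival was recorded for up to 7 days.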

Mus musculus [4] = assay: Stimulation of innate immune response in Kunming mouse assessed as protection against drug-resistant Staphylococcus aureus-induced mortality by measuring survival rate at 10 mg/kg, ip administered 5 hrs before bacterial infection measured up to 7 days; assay type: functional; details: route intraperitoneal
How it was run: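 Female Kunming mice (18−22 g) were dosed ip in sterile saline at 10 mg/kg, 5 h before ip challenge with clinical drug-resistant isolates: E. coli (n = 12), P. aeruginosa (n = 10) or S. aureus (n = 15). Survival was recorded for up to 7 days, with checks every 6 h and euthanasia by CO2 at the humane end point.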

Mus musculus [5] = assay: Stimulation of innate immune response in ip dosed Kunming mouse assessed as protection against Escherichia coli ATCC 25922-induced mortality by measuring survival rate measured up to 7 days; assay type: functional, organism-based
How it was run: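 Kunming mice were challenged ip with E. coli 25922 at 2.5 × 10^8 CFU/mouse (n = 10). A single ip dose of peptide, from 1 to 10 mg/kg in sterile saline, was given 5 h before infection. Survival was followed for up to 7 days and compared by log-rank test.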

[6] = target: Transcription factor p65 (Mus musculus) (UniProt Q04207); assay: Activation of NFkappaB in mouse BMDM assessed as degradation of IkappaBalpha at 10 ug/ml after 15 to 30 mins by Western blotting
How it was run: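 BMDMs (bone marrow cells grown in RPMI 1640 with 10% FCS and 20% L929-conditioned medium) stimulated, then lysates run on 10% SDS-PAGE and transferred to PVDF. Membranes blocked with 5% BSA and probed with phospho-ERK1/2 and total ERK1/2 antibodies, or with anti-IκBα. HRP anti-rabbit secondary, chemiluminescent detection.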

Mus musculus [7] = species: Mus musculus; assay: Activation of JNK in mouse BMDM assessed as phosphorylation at 10 ug/ml by Western blotting
How it was run: (§2)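 BMDMs cultured in RPMI 1640 with 10% FCS and 20% L929-conditioned medium. Lysates separated by 10% SDS-PAGE, blotted to PVDF and blocked in 5% BSA. Probed for phospho-JNK/JNK or phospho-p38/p38, then HRP goat anti-rabbit IgG, chemiluminescence read-out.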

[8] = target: MAP kinase p38 (Homo sapiens) (UniProt O15264+Q15759+Q16539+P53778); assay: Activation of p38 kinase in mouse BMDM assessed as phosphorylation at 10 ug/ml by Western blotting; assay type: protein assay; details: TDE = time-dependent effect, target entry is the homologue from another species; how it was run: as §2
[9] = Increase of CXCL2 production in mouse BMDM after 6 hrs by ELISA in presence of NFkappaB inhibitor Bay11-7082; assay type: functional
[10] = Increase of CXCL2 production in mouse BMDM after 6 hrs by ELISA in presence of p38 MAPK inhibitor SB-202190; assay type: functional
BMDM [11] = assay: Increase of CXCL2 production in mouse BMDM after 6 hrs by ELISA in presence of CD14 Ab; assay type: functional
BMDM [12] = assay: Increase of CXCL2 production in mouse BMDM after 6 hrs by ELISA in presence of WRW4; assay type: functional
BMDM [13] = assay: Increase of CXCL2 production in mouse BMDM after 6 hrs by ELISA in presence of pertussis toxin; assay type: functional
How it was run: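 BMDMs (bone marrow cells in RPMI 1640 with 10% FCS and 20% L929-conditioned medium) were preincubated 30 min with pertussis toxin (100 ng/mL), then stimulated with peptide for 6 h. CXCL2 in the supernatant was measured by ELISA. Mean ± SEM from three independent experiments, unpaired t test.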

RAW264.7 [14] = assay: Downregulation of TLR4/MD2 complex in plasma membrane in mouse RAW264.7 cells relative to LPS; assay type: functional
How it was run: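 RAW 264.7 cells in DMEM with 10% FCS, exposed 30 min to peptide (20 μg/mL) or LPS (1 μg/mL). Washed in ice-cold PBS, stained with PE anti-mouse TLR4/MD2 (2 μg/mL) for 30 min on ice. Surface complex measured by flow cytometry.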

RAW264.7 [15] = assay: Inhibition of PGN-induced TNFalpha production in mouse RAW264.7 cells 2 to 50 ug/ml after 6 hrs by ELISA; assay type: functional, cell-based
RAW264.7 [16] = assay: Inhibition of LPS-induced nitric oxide production in mouse RAW264.7 cells 2 to 50 ug/ml after 6 hrs by ELISA; assay type: functional, cell-based
Mus musculus [17] = assay: Stimulation of innate immune response in bacteria infected Kunming mouse assessed as eradicate invading bacteria at 10 mg/kg, ip after 8 hrs; assay type: functional, organism-based; set-up: dose 10 mg/kg
Mus musculus [18] = assay: Stimulation of innate immune response in Kunming mouse assessed as increase of TNFalpha level in peritoneal lavage at 10 mg/kg, ip after 5 hrs; assay type: functional, organism-based; set-up: dose 10 mg/kg
How it was run: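 Female Kunming mice (18−22 g) received a single ip injection of peptide at 10 mg/kg in sterile saline. Peritoneal lavage was collected in 2 mL of cold sterile saline 5 h later, and cytokines and chemokines were measured by ELISA. Data are mean ± SD from four mice, compared by unpaired t test.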

RAW264.7 [19] = assay: Induction of H2O2 production in mouse RAW264.7 cells; assay type: functional, cell-based
[20] = Cytotoxicity against mouse BMDM at 5 to 20 ug/ml by MTT assay
BMDM [21] = assay: Increase of IL-1beta protein level in mouse BMDM at 20 ug/ml after 18 hrs by ELISA; assay type: functional
How it was run: (§3)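 Bone marrow-derived macrophages (RPMI 1640, 10% FCS, 20% L929-conditioned medium) stimulated with peptide for 18 h. Cytokines and chemokines in culture supernatant quantified by sandwich ELISA. Mean ± SD from three independent experiments, unpaired t test.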

BMDM [22] = assay: Increase of IL-1Ra protein level in mouse BMDM at 20 ug/ml after 18 hrs by ELISA; assay type: functional; how it was run: as §3
[23] = Induction of IL-6 mRNA up-regulation in mouse BMDM at 20 ug/ml after 3 hrs by qRT-PCR analysis relative to control; assay type: functional; how it was run: as §1
[24] = Induction of IL-1beta mRNA up-regulation in mouse BMDM at 20 ug/ml after 3 hrs by qRT-PCR analysis relative to control; assay type: functional; how it was run: as §1

Chain of Transcription factor p65 (Mus musculus) (Q04207 whole entry): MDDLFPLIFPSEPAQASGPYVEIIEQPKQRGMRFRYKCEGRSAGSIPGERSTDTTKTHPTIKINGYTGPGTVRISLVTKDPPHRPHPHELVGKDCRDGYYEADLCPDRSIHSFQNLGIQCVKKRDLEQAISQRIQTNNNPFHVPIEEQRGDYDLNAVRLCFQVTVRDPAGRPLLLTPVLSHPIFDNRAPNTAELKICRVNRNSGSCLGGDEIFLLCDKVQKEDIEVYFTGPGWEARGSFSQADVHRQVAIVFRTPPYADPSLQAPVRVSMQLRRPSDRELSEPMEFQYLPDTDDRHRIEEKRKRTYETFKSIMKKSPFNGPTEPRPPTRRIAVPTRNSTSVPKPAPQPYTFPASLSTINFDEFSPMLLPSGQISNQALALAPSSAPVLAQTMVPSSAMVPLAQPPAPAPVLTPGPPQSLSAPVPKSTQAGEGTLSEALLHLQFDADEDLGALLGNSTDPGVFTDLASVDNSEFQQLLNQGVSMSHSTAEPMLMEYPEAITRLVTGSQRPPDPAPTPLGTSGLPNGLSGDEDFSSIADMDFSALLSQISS

What does the source list for CC[C@H](C)[C@H](NC(=O)[C@@H](NC(=O)[C@H](CCCNC(=N)N)NC(=O)[C@@H]1CCCN1C(=O)[C@H](CCCCN)NC(=O)[C@H](CCCCN)NC(=O)[C@H](Cc1ccccc1)NC(=O)[C@H](Cc1ccccc1)NC(=O)[C@H](CCCCN)NC(=O)[C@H](CCCCN)NC(=O)[C@H](C)NC(=O)[C@H](CCCNC(=N)N)NC(=O)[C@H](CCCCN)NC(=O)[C@H](CCCCN)NC(=O)[C@@H](NC(=O)[C@H](CO)NC(=O)[C@H](CC(N)=O)NC(=O)[C@H](CCCCN)NC(=O)[C@H](CC(C)C)NC(=O)[C@H](CCCCN)NC(=O)[C@H](CCCCN)NC(=O)[C@H](Cc1ccccc1)NC(=O)[C@H](Cc1ccccc1)NC(=O)[C@@H](N)CCCCN)C(C)C)C(C)C)C(=O)NCC(=O)N[C@H](C(=O)N[C@@H](CO)C(=O)N[C@H](C(=O)N1CCC[C@H]1C(=O)N[C@@H](Cc1ccccc1)C(=O)O)[C@@H](C)CC)C(C)C (H-KFFKKLKNSVKKRAKKFFKKPRVIGVSIPF-OH)?
Activity (BMDM [1]): Active; half-life [2]: < 1 h; Activity (Mus musculus [3]): Active; survival at 10 mg/kg (Mus musculus [4]): 63%; Activity (Mus musculus [5]): Dose-dependent effect; Activity [6]: inactive; Activity (Mus musculus [7]): Active; Activity [8]: tde; Activity [9]: 1000 pg/mL; Activity [10]: 464.9 pg/mL; Activity (BMDM [11]): Active; Activity (BMDM [12]): Active; Activity (BMDM [13]): inactive; Activity (RAW264.7 [14]): 20%; inhibition (RAW264.7 [15]): inactive; inhibition (RAW264.7 [16]): Active; Activity (Mus musculus [17]): inactive; Activity (Mus musculus [18]): inactive; Activity (RAW264.7 [19]): inactive; Activity [20]: Non-toxic; Activity (BMDM [21]): inactive; Activity (BMDM [22]): Active; fold change (FC) [23]: 4.5; fold change (FC) [24]: 2.5
